# Test results published in ChEMBL document CHEMBL4619783, “Identification and Optimization of a Series of 8-Hydroxy Naphthyridines with Potent In Vitro Antileishmanial Activity: Initial SAR and Assessment of In Vivo Activity” (J Med Chem, 2020).
# Assays:
# [1] = Toxicity in human THP1 cells assessed as reduction in cell viability; format: cell-based; conditions: THP-1 cells
# Leishmania donovani [2] = assay: Antileishmanial activity against Leishmania donovani amastigotes infected in human THP1 cells incubated for 96 hrs; format: functional, organism-based; conditions: THP-1, 96 h
# Procedure, shortened: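 THP-1 cells were infected with L. donovani amastigotes and exposed to compound for 96 h rather than the earlier 72 h. Values are from at least three or four independent replicates.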
# [3] = Distribution coefficient, logD of the compound at pH 7.4 by chromatography; format: physicochemical; conditions: octanol/water
# [4] = Kinetic aqueous solubility of the compound; format: physicochemical; conditions: buffer; for solubility kinetic: read-out: Kinetic_solubility
# [5] = Intrinsic clearance in mouse liver microsomes; format: ADME, Microsome
# [6] = Drug metabolism in Balb/C mouse assessed as hydroxylation formation at 50 mg/kg, ip BID by UPLC Q-TOF analysis; format: ADME, organism-based; conditions: in vivo
# Procedure, shortened: (§1)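 Balb/C mice received 50 mg/kg ip. Blood/water (1:2) was sampled at set time points, mixed with acetonitrile and centrifuged 5 min at 7000 rpm. Metabolites and parent compound were then analysed. Data are from two runs.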
# [7] = Stability in Balb/C mouse assessed as parent compound level at 50 mg/kg, ip BID after 8 hrs by UPLC Q-TOF analysis; format: ADME, organism-based; conditions: in vivo; procedure, shortened: as §1
# [8] = Drug metabolism in Balb/C mouse assessed as glucuronide adduct formation at 50 mg/kg, ip BID by UPLC Q-TOF analysis; format: ADME, organism-based; conditions: in vivo; procedure, shortened: as §1
# Leishmania donovani [9] = assay: Antileishmanial activity against Leishmania donovani infected in mouse assessed as reduction in parasite levels at 30 mg/kg, po qd; parameters: scale not given: the % may be the effect or the level left
# [10] = Selectivity index, ratio of EC50 for toxicity in human THP1 cells assessed as reduction in cell viability to EC50 for antileishmanial activity against Leishmania donovani amastigotes infected in human THP1 cells incubated for 96 hrs; format: cell-based; conditions: THP-1 cells, read-out: Ratio EC50
chromatographic logD [3],solubility kinetic [4] [µM],Compound,EC50 [1] [µM],EC50 (Leishmania donovani [2]) [µM],logD [3],Kinetic_solubility [4] [µM],CLH [5] [mL/min/g],Drug metabolism [6],Stability [7],Drug metabolism [8],Activity (Leishmania donovani [9]) [%],selectivity ratio at 96 h [10]
,,COc1ccc(CNC(=O)c2ncc3cccnc3c2O)cc1,> 50.1,0.501,4.2,> 250,2.6,,,,,
,,CNC(=O)c1nc(-c2ccccc2OC)c2cccnc2c1O,39.8,10,4.2,219,0.9,Metabolite_Detected,Stable,Metabolite_Notdetected,,
,,COc1ccccc1-c1nc(-c2nc(C)n[nH]2)c(OC)c2ncccc12,> 50.1,2.51,5.7,> 250,2,,,,,
,,Cc1n[nH]c(-c2cc3ncccc3c(-c3ccccc3)n2)n1,> 50.1,> 50.1,,> 250,,,,,,
,,Oc1c(-c2nc(CN3CCOCC3)n[nH]2)ncc2cccnc12,> 50.1,,0.5,219,0.8,,,,,
,,O=C(NCc1ccc(Cl)cc1)c1ncc2cccnc2c1O,> 50.1,,,> 250,10,,,,,
,,O=C(NCc1ccc(Cl)cc1)c1ccc2cccnc2c1O,6.31,15.8,4.8,219,19,,,,,
,,Cc1n[nH]c(-c2ncc3cccnc3c2O)n1,> 50.1,> 50.1,0.73,> 250,3.3,,,,,
,,Oc1c(-c2nc(C(O)c3ccccc3)n[nH]2)ncc2cccnc12 (configuration not stated),> 50.1,5.01,,> 250,1.9,,,,,
,,CCCCCCCCCCCCCCCCOP(=O)([O-])OCC[N+](C)(C)C [MILTEFOSINE],> 50.1,3.98,,,,,,,>99,
,,Oc1c(-c2nnc(Cc3ccc(Cl)cc3)[nH]2)ncc2cccnc12,31.6,,4.1,219,18,,,,,100
,,COc1ccc(CNC(=O)c2nn(C)c3cccnc3c2=O)cc1,> 50.1,> 50.1,1.9,> 250,0.7,,,,,
4.3,> 250,Cc1n[nH]c(-c2nc(-c3ccccc3C(F)(F)F)c3cccnc3c2O)n1,> 50.1,0.1,,,1.4,,,,,
,,Oc1c(-c2nnc(Cc3ccc(F)cc3)[nH]2)ncc2cccnc12,39.8,2.51,,,,,,,,
,,O=C1CCCN1Cc1n[nH]c(-c2ncc3cccnc3c2O)n1,> 50.1,> 50.1,,> 250,< 0.5,,,,,
,,COc1ccccc1-c1nc(C(=O)N[C@H](C)c2ccc(F)cc2)c(O)c(=O)n1C,> 50.1,> 50.1,5.5,173,< 0.5,,,,,
,219,O=C(NCc1ccc(Cl)cc1)c1nc(N2CCOCC2)c2cccnc2c1O,> 50.1,> 50.1,,,24,,,,,
,> 250,C[C@@H](NC(=O)c1cn(C)c2cccnc2c1=O)c1ccc(F)cc1,> 50.1,> 50.1,,,0.7,,,,,
,,O=C(NCc1ccc(Cl)cc1)c1ncc2ccccc2c1O,> 50.1,> 50.1,7.6,39,28,,,,,
,,Cc1nnc(C(=O)NC(C)(C)c2nc(C(=O)NCc3ccc(F)cc3)c(O)c(=O)n2C)o1 [RALTEGRAVIR],> 50.1,> 50.1,,> 250,,,,,,
3.3,,O=C(NCC1CC1)c1ncc2cccnc2c1O,> 50.1,1.26,,,13,,,,,
,,COc1ccccc1-c1nc(-c2nnc(C)o2)c(O)c2ncccc12,> 50.1,> 50.1,3.8,> 250,< 0.5,,,,,
1.5,250,Cc1n[nH]c(-c2nc(N3CCCCS3(=O)=O)c3cccnc3c2O)n1,> 50.1,> 50.1,,,0.6,,,,,
,> 250,COc1ccccc1-c1nc(C(=O)NCC2CC2)c(O)c2ncccc12,> 50.1,2,,,8,,,,,
-0.6,> 250,Cc1n[nH]c(-c2nc(N(C)C)c3cccnc3c2O)n1,> 50.1,15.8,,,14,,,,,
,,C[C@@H]1[C@H](O)[C@@H](C)/C=C/C=C/C=C/C=C/C=C/C=C/C=C/[C@H](O[C@@H]2O[C@H](C)[C@@H](O)[C@H](N)[C@@H]2O)C[C@@H]2O[C@](O)(C[C@@H](O)C[C@@H](O)[C@H](O)CC[C@@H](O)C[C@@H](O)CC(=O)O[C@H]1C)C[C@H](O)[C@H]2C(=O)O [AMPHOTERICIN B],> 1,0.2,,,,,,,,
